# Test results reported in paper PMC4463842 (Molecular Medicine Reports, 2015).
# What was measured:
# [1] = biological target: peptide-HLA-A*0201 complex (Homo sapiens, UniProt P04439, D140Y/D185E/D98H/E176V/E277Q/G131W/G231S/I119V/I121R/I166T/I218V/L300P/L318F/N151K/N90K/P208A/P217A/Q86G/Q94H/R138H/R169H/T345S); assay: BFA decay assay; type: binding; conditions: T2 cells loaded with 100 µM peptide, 37°C, time required for 50% reduction of the MFI value recorded at time 0
# [2] = test system: MCF-7 cells (HLA-A*0201+, EPS8+); assay: LDH release cytotoxicity assay of peptide-specific CTLs; type: cell-based, human; conditions: effector to target cell ratio 100:1, CTLs induced with peptide 10 µg/ml
# How it was run: (§1)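 Effectors were CTLs from donor PBMCs after three rounds of peptide stimulation over 3 weeks. Targets were plated at 5,000/well at E:T 100:1, spun 250 × g 4 min, then co-cultured 4–6 h at 37°C, 5% CO2, in phenol red-free medium with 5% FBS. Supernatant LDH gave %cytotoxicity = (experimental − effector spontaneous − target spontaneous)/(target maximum − target spontaneous) ×100. Triplicate wells, three repeats.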
# [3] = test system: T2 cells pulsed with corresponding peptides; assay: as above; type: cell-based, human; conditions: effector to target cell ratio 100:1
# How it was run: as §1
Sequence,DC50 [1] [h],average lysis rate of MCF-7 cells ([2]; donor 1) [%],average lysis rate of MCF-7 cells ([2]; donor 2) [%],lysis rate of T2 cells loaded with the corresponding peptide ([3]; donor 1) [%],lysis rate of T2 cells loaded with the corresponding peptide ([3]; donor 2) [%]
FLFTPLNMV [Peptide 360],>8,,,,
ILDDIEFFI [Peptide 276],6 to 8,,,,
KLLDAKGKV [Peptide 92],,51.28±1.54,54.22±3.01,45.41±4.16,35.23±1.50
QLAESVANV [Peptide 455],>8,,,,
